Results: ChEMBL document CHEMBL4513216, “Probing the Open Global Health Chemical Diversity Library for Multistage-Active Starting Points for Next-Generation Antimalarials” (ACS Infect Dis, 2020)

Assay: Toxicity liver stage against HepG2, at 10uM
Type: cell-based
Set-up: test concentration 10 uM, cell line HepG2-A16-CD81EGFP
Conditions: human, HepG2-A16-CD81EGFP cells; read-out: INHIBITION
In short: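 Uninfected HepG2-A16-CD81EGFP cells, 3 × 10^3 per well, 1536-well, plated on prespotted compound at 10 μM final, parasite-free screening media added to match infected plates; puromycin 10 μM positive, DMSO 0.5% negative; run in parallel with 48 h PbLuc assay at 37 °C, 5% CO2; viability by CellTiter-Glo luminescence, normalized to controls.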

SMILES | cytotoxicity at 10 µM [%]
CCn1nc(C)c2ncnc(N3CCCC(C)C3)c21 (configuration not stated) | 9.18
c1cc2c(cc1C1(CNC3=NCCN3)CCCC1)OCCO2 | 11
CS(=O)(=O)CCOCCNc1cncc(Br)c1 | 1.83
Cc1n[nH]c(CN2CCN(Cc3ccccc3)[C@@H]3CS(=O)(=O)C[C@@H]32)n1 | -7.42
Cc1cnn(CC(C)NCc2csc(-c3ncccn3)n2)c1 (configuration not stated) | -6.94
O=C(Nc1ccc(CCN2CCSCC2)cc1)NC1CC1 | -12.1
Oc1cccc(CN2CCN(C3CCc4ccccc4C3)CC2)c1 (configuration not stated) | 6.42
CC(=O)N(C)CC(=O)Nc1cnc(-n2ccnc2)nc1 | -9.69
CS(=O)(=O)N1Cc2ccccc2C2(CCN(C(=O)c3ccno3)CC2)C1 | 6.31
Cc1cnn(CC2CN(CC(=O)Nc3ccncc3)CCO2)c1 (configuration not stated) | -3.75
O=C(C1CCC1)N1CCC(c2ncc3c(n2)CCNC3)CC1 | -25.1
CN(Cc1ccco1)C(=O)C1CSCN1C(=O)C1CCC1 (configuration not stated) | -13.2
CCn1cc(S(=O)(=O)NC(CO)Cc2c[nH]c3ccccc23)cn1 (configuration not stated) | 10.8
Cc1nc(NC(=O)c2c(-n3cnnn3)sc3c2CCC3)sc1C | 5.95
c1cncc(N2CCCn3nnc(COCC4CC4)c3C2)c1 | 5.5
O=c1cc(CN2CCCC2)nc2n1CCCN(Cc1ccsc1)C2 | -6.44
CCCC(NC(=O)c1cscc1C)c1nnn[nH]1 (configuration not stated) | 19.5
CC(=O)c1ccc(CNC(=O)c2cc(C#N)cn2C)nc1C | 5.44
O=C(CCn1cnnn1)N1CCCC(CO)(CCCc2ccccc2)C1 (configuration not stated) | 2.74
OCC1CCCN1c1cc(N2CCC(OC3CCCC3)CC2)ncn1 (configuration not stated) | -2.43
CCc1ccc(O)c(C(=O)N2CCN(CC(=O)N(CC)CC)CC2)c1 | 4.49
CC(=O)Nc1ccc(Oc2ccc(CN3CCCC3)cc2F)cc1 | 0.9
CCc1ccc(CNc2cc(-c3ccoc3C)nn2CCO)o1 | 0.485

SMILES | cytotoxicity at 10 µM [%]
O=C(O)c1cc(NS(=O)(=O)c2cccc(Cl)c2F)ccc1Cl | -4.92
CNc1cccc(CC2COCCN(C(=O)c3cncs3)C2)n1 (configuration not stated) | 6.42
CN1C(Cn2cccn2)C[C@@H]2CN(C(=O)c3cccc(C#N)c3)CC[C@@H]21 (some centres not stated) | 3.1
O=C1[C@H]2CN(Cc3nccs3)C[C@H]2CN1c1cncnc1 | -81.9
CCC1CN(C)c2ccccc2CN1CCn1cncn1 (configuration not stated) | 9.4
Cc1nccn1-c1ccc(=O)n(CCNC(=O)c2ccncc2)n1 | -3.18
CCc1cc(NCCc2ccc(O)cc2)n2nccc2n1 | -16.3
O=C(Cc1cccc(O)c1)NCCNc1nccc(C(F)(F)F)n1 | 7.48
CC(C)S(=O)(=O)NCC1CCCN(C(=O)c2ccc3c(c2)OCCO3)C1 (configuration not stated) | -35.2
CC(C)(CNc1ccccc1S(=O)(=O)C(F)F)N1CCOCC1 | 12.2
O=C(COc1ccc2c(c1)OCO2)NCc1ccco1 | 3.22
COc1ccccc1C1(CNc2cn[nH]c(=O)c2Cl)CC1 | 54.8
O=C1OCCN1Cc1cccc(C(F)(F)F)c1F | -0.524
Cc1nn(C)c2c(N3CCN(C(=O)C4CCC4)CC3)ncnc12 | 1.78
c1ccc(-c2nnc(N3CCCC4(CCOC4)C3)s2)cc1 (configuration not stated) | -2.37
CCOCCCC(=O)Nc1cc(C(N)=O)ccc1N1CCCCC1 | -48
Cc1cc(C(=O)N2CCc3ncnc(-c4cnn(C)c4)c3CC2)no1 | 8.88
Cc1ccccc1C(=O)NCc1ccc(N2CCNC(=O)C2)cc1 | -9.67
COc1ccc2c(c1)c(C(=O)Nc1cc(C)n(C)n1)cn2C(C)C | -1.33
Cc1ncc2c(c1CNC(=O)C1(c3ccc(F)cc3)CC1)CCNC2 | -46.6
CCc1nc(CN2CCCC2c2c(C)nn(C)c2OC)no1 (configuration not stated) | -6.07
OCCN1CCN(CC(O)c2ccc(OC(F)(F)F)cc2)CC1 (configuration not stated) | -20.8
CN1C(=O)CCC12CCN(Cc1ccco1)CC2 | 1.61

SMILES | cytotoxicity at 10 µM [%]
COCCN1C[C@H]2CN(C(=O)NCc3ccccc3)CCN2C1=O | 2.08
CCC(C)(C)NC(=O)c1ccc(NC(=O)NCc2cc(C)no2)cc1 | 0.696
COc1ccc(C2CCCCCN2S(=O)(=O)N(C)C)cc1 (configuration not stated) | -9.87
CNC(=O)CN1CC[C@H]2CN(C(=O)c3cccc(C)c3)C[C@H]2C1 | -2.45
COCCC1COC2(CCN(C(=O)C3CCC3)CC2)C1 (configuration not stated) | 8.25
CN1CCN(c2cc(CNC(=O)c3ccsc3)ccn2)CC1 | -7.27
COc1ccc(/C=C/CN2CCCC3(C2)CN(C)C(=O)O3)cc1 (configuration not stated) | -2.67
CC(C)CN(CCc1ccccc1)Cc1nc2c(cnn2C)c(=O)[nH]1 | -6.94
O=C(c1cnc(-c2cccs2)s1)N1CCCC(n2ccnc2)C1 (configuration not stated) | -12.8
CN1CCN(C(=O)c2occc2CN2C(=O)Cc3ccccc32)CC1 | -1.89
CCC(C)NC(=O)c1cccc(CNCc2csc(C(C)C)n2)c1 (configuration not stated) | 9.48
CN(Cc1ccccc1)CC(O)Cn1cnc2c(cnn2C)c1=O (configuration not stated) | 1.53
CCN1CCC2(CC1)CC(COC)N(Cc1csc(C)n1)C2 (configuration not stated) | 6.68
Cc1nc(-c2c(-c3ccccc3)ncn2[C@H]2C[C@@H](C(=O)O)N(C)C2)co1 | 0.024
COc1ccc(CNc2ncnc3c2NC(=O)CN3)cc1 | 11.8
CC(C)Nc1cccc(C(=O)NCC(O)c2ccc(F)cc2F)c1 (configuration not stated) | 14.8
CCCn1nc2c(cc1=O)CN(Cc1nc(C)c3ccccc3n1)CC2 | -2.45
O=C(N[C@H]1CN(Cc2ccsc2)[C@@H]2CCCO[C@H]12)C1CC1 | 4.62
CC(C)N(C)C(=O)C1CSCN1S(=O)(=O)c1ccccc1F (configuration not stated) | 8.65
CN(Cc1ccc(F)cc1F)CC(C)(CO)CO | -2.52
c1cc2nccc(CC3CCCN(C4CCOCC4)CC3)c2cn1 (configuration not stated) | -8.24
CCN1CCN(C(=O)COc2ccc(CN(C)S(C)(=O)=O)cc2)CC1 | 3.3
CC(C)c1noc(CCC(=O)NC(C)c2nnc3n2CCC3)n1 (configuration not stated) | 2.59

SMILES | cytotoxicity at 10 µM [%]
CO[C@@]1(C)C[C@@H](O)C12CCN(C(=O)C1(c3ccccc3F)CC1)CC2 | 3.47
CCc1c(O)nc(SCC(=O)N(CC)CC)n(C(C)CC)c1=O (configuration not stated) | -6.65
CN(C)CCN1CCO[C@H]2CN(Cc3cnn(C)c3)C[C@H]21 | 1.82
CCN(C)C1COC2(CCN(C(=O)c3ccc(Cl)cc3)CC2)C1 (configuration not stated) | -2.57
CC(=O)N1CCN(Cc2nccs2)CC2(CC(=O)N(C)C2)C1 (configuration not stated) | 3.03
O=C(NC1CC1)C1CCc2nnc(-c3cccnc3)n21 (configuration not stated) | 8.96
O=C(c1cc(C2CCCC2)no1)N1CC(O)C1 | -1.57
O=C(NCCCNc1ccccc1)c1scnc1Cl | 1.83
COCCN1C[C@@H](C)[C@@]2(COCCN(C(=O)c3cccs3)C2)C1 | 9.7
CN(CCNc1ncc2c(n1)CCN2c1ccccc1)S(C)(=O)=O | 0.557
COCCN1CCN(CCS(C)(=O)=O)CC1C (configuration not stated) | -1.22
CC(C)(C)OC(=O)N1CSC[C@@H]1C(=O)NCc1ccc(C#N)cc1 | 11.6
Cc1nnsc1-c1nnc2sc(C(C)C)nn12 | -9.74
CC1CCCN(S(=O)(=O)NCc2ccccc2Cn2cncn2)C1 (configuration not stated) | 1.55
Cc1[nH]nc(CCC(=O)N2CCc3ncnc(NCCO)c3CC2)c1C | -0.781
O=C(CN1CCCCC1)NCc1cccnc1-n1cnc2ccccc21 | 0.522
O=C(CCCN1CCCCC1)NC(C(=O)O)c1ccc(Cl)cc1 (configuration not stated) | -2.33
CC(C)(C)NCC(=O)N1CCCC(n2ccnc2)C1 (configuration not stated) | 0.462
CC(C)C(C)NC(=O)Nc1ccc(CS(=O)(=O)C(C)C)cc1 (configuration not stated) | -1.28
CN1CCN(C(=O)c2ccc3c(c2)nc(N2CCOCC2)n3C)CC1=O | 1.22
CC(C)(C)NC(=O)COc1ccc(CNCCOc2ccccn2)cc1 | -3.76
CC(C)(C)c1ccc(OCC(N)=O)c(CN2C[C@H]3CC(O)C[C@H]3C2)c1 (some centres not stated) | -5.28
Cc1cc(Br)ccc1C(=O)Nc1c(C(N)=O)n[nH]c1C | -2.58

SMILES | cytotoxicity at 10 µM [%]
CC(C(=O)Nc1ccc(N2CCCCC2)nc1)n1ccnc1 (configuration not stated) | -29.8
CN1CC=C(c2noc(CCC(=O)N3CCCC3)n2)CC1 | 4.87
O=C(CN1CCOC1=O)N1CCc2nnc(Cc3ccccc3)n2CC1 | -45.6
CCn1cc(CN2C[C@@H]3CCCN3C[C@H]2CCSC)c(C)n1 | -15.3
CC(C)C(C)N(C)Cc1nnc(-c2ccc(Br)s2)o1 (configuration not stated) | -1.65
CN(Cc1ccco1)C(=O)CN1CCN(C)c2ccccc2C1 | -7.2
c1ccc(OCc2noc(CN3CCC(N4CCSCC4)CC3)n2)cc1 | -6.95
CN1CCC(CNC(=O)NCc2ccc(N(C)C)cc2)CC1 | -1.42
CC(=O)N1Cc2nc(C(=O)NCCc3cccnc3)oc2C1 | -81.8
CN1CCCC(CCC(=O)NCCc2nnc(N)s2)C1 (configuration not stated) | -146
CSCC1CCN(c2nc(N)ncc2C)CC1 | -5.2
O=C(Nc1cc(-c2cccnc2)no1)C1CCC1 | 2.82
Cc1nc(CN2CCCC(NCc3nc4ccccc4s3)C2)no1 (configuration not stated) | -0.84
Cc1nc(CN2CCOCC23CCN(c2ccc(C#N)cc2)CC3)cs1 | -13.8
CCOC1CCCN(C(=O)c2[nH]nc(C)c2Br)C1 (configuration not stated) | 0.966
CCOCc1nnc(NCc2ccsc2)o1 | -0.432
Cc1c(Cl)cccc1S(=O)(=O)NCc1cnc(N(C)C)n1C | -6.31
CS(=O)(=O)CCC(=O)NC(Cc1ccccc1)C1CC1 (configuration not stated) | 11.4
O=C(NCCCC(=O)N1Cc2ccccc2C1)NCc1ccsc1 | -15
CN(C)c1nc2c(c(=O)[nH]1)CCN(C(=O)c1cccc3nccnc13)C2 | -10.7
